Experimental data reported in article PMC2605016 (Structure (London, England : 1993), 2008).
Blank lines part the entries; values can stand above or below the compound they belong to.

What was measured:
calmodulin (CaM) = assay: 15N-HSQC NMR titration of 15N-CaM; conditions: reference: unmodified AQP0CBD peptide, second binding event (1:2); sites S235
[1] = CaM pull-down assay with lens membranes; assay type: binding, lamb; conditions: Ca^2+ treated lens pellets, molar excess EGTA, data not shown
In short: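 Lamb lens fiber-cell membranes (2mg/ml total protein) were incubated with recombinant vertebrate CaM (0.67mg/ml) in 10mM Tris pH 8.0, 10mM CaCl2 for 30 minutes at 37°C. Binding was stopped on ice, and free CaM was removed by centrifugation at 10,000xg with 4 pellet washes. Molar excess EGTA was then added to the Ca2+-treated pellets. CaM was detected by SDS-PAGE with silver staining and by western blot.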

15N-CaM = 15N-CaM (Homo sapiens, UniProt P0DP23); assay: NMR titration of 15N-CaM with AQP0 peptides; assay type: binding, vertebrate; conditions: 25°C, pH 6.5, Ca^2+, data not shown

KD (calmodulin (CaM)): weaker; reference 6.5 ± 5.5 × 10−6
Compound: Aquaporin-0 (AQP0, MIP) 223-242 (from UniProt Q6J8I9) S235-P peptide, second binding event (1:2)

Compound: O=C(O)CN(CCOCCOCCN(CC(=O)O)CC(=O)O)CC(=O)O [EGTA]
removal of membrane-bound CaM by EGTA [1]: efficiently removed

interaction of control peptide with CaM (15N-CaM): no interaction
Compound: AQP0loop: peptide corresponding to a cytosolic AQP0 loop, residues 148–158, negative control (TYDERRNGRLG)
